In the array DNA melting data of Ke et al. (doi:10.1101/2024.01.08.574731):

What was measured:
[1] = folding enthalpy; higher = less favourable; fluorescence melt of hairpins on a sequencing array, two-state fit; settings: sodium 0.088 M
Method in brief: (§1)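 Cy3 fluorescence of library hairpins on a sequenced MiSeq flow cell, with annealed Cy3 and quencher oligos, was imaged in 50 mM Na-HEPES pH 8.0, 25 mM NaCl in 2.5 °C steps up to 60 °C. Signals were normalised to pre-quench Cy3 and to control variants. Melting temperature and folding enthalpy came from bootstrapped two-state fits, inverse-variance combined over four replicates. Fitted temperatures were raised by 9.35 °C to match UV melts.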

[2] = melting temperature; fluorescence melt of hairpins on a sequencing array, two-state fit, raised by 9.35 °C to match UV melts; settings: sodium 0.088 M
Method in brief: as §1

Sequence | folding enthalpy [1] [kcal/mol] | Tm [2] [°C]
GGAACGGGAAACCGCTCC (((.(((....))).))) | -28.1 | 48.7
GAGCGTGGAAACGCGCTC (((((.(....).))))) | -21.7 | 66.7
GGCAGCGAAAGCTCCGCC ((((((....)))..))) | -19.2 | 56
GTTAAAGGAAACTTTAAC (((((((....))))))) | -34.6 | 46.6
GCTTTTGGAAACGAAAGC (((((.(....).))))) | -39 | 47.2
GGAAGGGGAAACCCTTCC (((((((....))))))) | -35.1 | 64.4
GCTCTACGAAAGTATAGC (((.(((....))).))) | -29.7 | 42.5
GTTCGCGAAAGCGAAAAC ((((((....)))..))) | -9.22 | 47.4
GATCTTCGTAAAGATC ((((((....)))))) | -40.8 | 44.9
GGCCTTACGAAAGTAGCC (((..(((....)))))) | -22.1 | 36.8
GCAGCGCGAAAGCGAAGC ((..(((....)))..)) | -18.7 | 57.5
GTCTTCGAAAGAAGCGAC ((((((....)))..))) | -20 | 44.7
GACCTAGCGAAAGCTGTC (((..(((....)))))) | -11.6 | 33
GACGGACGAAAGTCAGTC (((.(((....))).))) | -37.5 | 59.5
GATTCCGGAAACGGAACC (.(((((....))))).) | -13.6 | 40.1
GCAGTTGGAAACAATTGC (((.(((....))).))) | -31.2 | 46.9
GCTCTTGGAAACAAGAGC (((((((....))))))) | -37.2 | 63.2
GTGTACCGAAAGGTGCAC (((.(((....))).))) | -34.1 | 65.2
GCAAGTTCGAAAGAATGC (((..(((....)))))) | -11.8 | 27.3
GCGGGGGGAAACTCCCGC (((((.(....).))))) | -33.8 | 68.4
GGTTGTGGAAACGCAACC (((((.(....).))))) | -40.7 | 54
GATCAATTCTTGATC ((((((...)))))) | -29.1 | 44.8
GTTCATCGAAAGATAAC (((.(((....)))))) | -12.4 | 32.3

Sequence | folding enthalpy [1] [kcal/mol] | Tm [2] [°C]
GTCGTTGGAAACAGCGAC ((((.((....)).)))) | -37.5 | 52.4
GAGTGGCGAAAGCCTCTC (((.(((....))).))) | -24.2 | 53.6
GCCCTAGGAAACTAAGGC (((.(((....))).))) | -21.1 | 34
GCTACGCGAAAGCTTAGC ((((.((....)).)))) | -20.8 | 55.4
GCGCTCGAAAGAGCACGC ((((((....)))..))) | -16.7 | 60
GCGCAGCGAAAGCTAAGC ((..(((....)))..)) | -17.7 | 58.4
GCACCGCGAAAGCTGGGC ((.(.((....)).).)) | -19.1 | 57.5
GCGACAGTCGC ((((...)))) | -27.8 | 46.7
GGCCGGCGAAAGCCTGCC (((.(((....))).))) | -29.7 | 65.2
GCCTAGGGAAACCTAGGC (((((((....))))))) | -36.9 | 67.5
GTTCTTGGAAACAAGAAC (((((((....))))))) | -41.7 | 55.5
GATCACCCTGGTGATC ((((((....)))))) | -41.1 | 64.1
TCGAGGAAACTCGA (((((....))))) | -18.8 | 48
GCTGATGGAAACGTTAGC (((.(.(....).).))) | -11.2 | 27.8
GAACGTGGAAACACGTTC (((((((....))))))) | -31.6 | 66.3
GATGGCGAAAGCCGTATC ((((((....)))..))) | -6.56 | 43.8
GGCTCCGGAAACGAAGCC ((((.((....)).)))) | -40.4 | 50.7
GAATGAGGAAACTCATCC (.(((((....))))).) | -17.4 | 29.9
GTTGAAGAAATTCAAC ((((((....)))))) | -27.1 | 45.8
GATTGCCGAAAGGCATC (((.(((....)))))) | -10.3 | 44.6
GCCATCGAAAGATTGGC ((((((....))).))) | -30.3 | 50.7
GTCGCCGAAAGGCCGGAC ((((((....)))..))) | -13.1 | 41.6
GATCGACGCGTCGATC ((((((....)))))) | -52.3 | 68.2

Sequence | folding enthalpy [1] [kcal/mol] | Tm [2] [°C]
GGTTACGAAAGTAACACC ((((((....)))..))) | -12.7 | 44.6
GCGAGCTGTCGC ((((....)))) | -17.8 | 48.8
GAGGGGGAAACCCCTC ((((((....)))))) | -30 | 65.4
GTGCCGTCGAAAGACCAC (((..(((....)))))) | -6.11 | 49.7
GACGGAGGAAACTCCATC ((.((((....)))).)) | -16.8 | 33.6
GCGACCGAAAGGTACCGC ((((((....)))..))) | -21.9 | 47.2
GCGTGCGGAAACGTGCGC (((..((....))..))) | -25.6 | 59.6
GGCTAAGGAAACTCAGCC ((((.((....)).)))) | -27.3 | 38.1
GATATCACGAAAGTGATC (((..(((....)))))) | -9.68 | 39.4
GCTATCGAAAGATACAGC ((((((....)))..))) | -20.8 | 32.6
GCTACGCGAAAGCGCCGC ((..(((....)))..)) | -10.9 | 36.8
GCTTAATCGAAAGATAGC (((..(((....)))))) | -16.4 | 30.8
GATCTAGTCCTAGATC ((((((....)))))) | -31.9 | 47.4
GCAGGGCGAAAGCCTTGC (((.(((....))).))) | -40.3 | 61.2
GATCCAATTATGGATC ((((((....)))))) | -36.5 | 50.4
GTGTTCGGAAACGAGTAC ((..(((....)))..)) | -18.9 | 31.2
GCTTGAGCGAAAGCTAGC (((..(((....)))))) | -13.9 | 47.8
GCTCATGGAAACATGAGC (((((((....))))))) | -33 | 67.6
GGGGAGGAAACTCCCC ((((((....)))))) | -36.9 | 66.3
GATCCGTTGTCGGATC ((((((....)))))) | -44.4 | 59.4
GGTGCTGCGAAAGCAACC (((..(((....)))))) | -14.4 | 43.8
GATCATTCATATGATC ((((((....)))))) | -38.8 | 48
GGTTCTGGAAACAAAACC ((((.((....)).)))) | -16.3 | 28.5

Sequence | folding enthalpy [1] [kcal/mol] | Tm [2] [°C]
GATCCCGTTCGGGATC ((((((....)))))) | -43.2 | 67.8
GTTATAGGAAACTATGAC ((.((((....)))).)) | -23 | 33
GTGCTGCGAAAGCAACAC (((.(((....))).))) | -33.8 | 56.5
GTGGGTGGAAACGCCCAC (((((.(....).))))) | -40.3 | 61.8
GATCGATAAGTCGATC ((((((....)))))) | -44 | 52.5
GATCCGCAGCCGGATC ((((((....)))))) | -40.7 | 55.9
GCCATTCGAAAGAAGGGC (((.(((....))).))) | -41 | 59.4
GTAGGCGGAAACGCTTGC (.(.(((....))).).) | -11.6 | 30.3
GCAGCTGGAAACGGCTGC (((((.(....).))))) | -46.1 | 60.2
GTAGTCACGAAAGTGTAC (((..(((....)))))) | -12 | 30.5
GATCGACCATCGATC ((((((...)))))) | -32.2 | 49.6
GCTGTCGAAAGACACAGC ((((((....)))..))) | -14.7 | 48.3
GCTCAGGGAAACCTAAGC (((.(((....))).))) | -20.6 | 34.1
GCCAAAGAAATTTGGC ((((((....)))))) | -34.6 | 54
GCTGTCGAAAGACAGAGC ((((((....)))..))) | -13.6 | 54.8
GCCCACGAAAGTGCGGC ((((((....))).))) | -29.5 | 63.3
GCACACGAAAGTGGTTGC ((((((....)))..))) | -15.5 | 45.9
GGATACCCGAAAGGGTCC (((..(((....)))))) | -10.4 | 31.9
GTTGGCGAAAGCCAGAAC ((((((....)))..))) | -8.8 | 35.1
GCCTTACGAAAGTACGGC (((.(((....))).))) | -46.5 | 52.2
GCGCGACCGAAAGGTCGC (((..(((....)))))) | -5.08 | 68.5
GCGTGTGGAAACGCACGC (((((.(....).))))) | -34.5 | 67.3
GTACAAGGAAACTTGTGC (.(((((....))))).) | -22.3 | 45.4
